Published values gathered from unrelated publications.
Compare with care: the assays were run in different laboratories.
Target: Protein-tyrosine kinase 2-beta (PTK2B, Homo sapiens, UniProt Q14289)

Structure (SMILES)	effect on	mode	technique	tested at	measurement	result
O=C(Nc1cnn(-c2csc(C(=O)NC3COC3)c2)c1)Nc1ccccc1Cl	enzyme activity	inhibitor		5 µM	remaining activity	93.5%
CO[C@@H](C)c1c(Nc2ccc([C@H](N(C)C(=O)C3CCS(=O)(=O)CC3)C(F)(F)F)cc2)cnc2cc(Cl)nn12	cell-free assay		competition with immobilised ligand	1 µM	remaining binding	83%
CCN(CC)CCNC(=O)c1c(C)[nH]c(/C=C2\C(=O)Nc3ccc(F)cc32)c1C	enzyme activity	inhibitor		1 µM	remaining activity	30%
Cc1cc(NC(=O)c2cccc3cc(-c4cccc5[nH]nc(N)c45)ccc23)ccc1F	enzyme activity	inhibitor		0.1 µM	activity vs control	113%
Nc1c(C(=O)NCc2ccc(C(=O)NCCCC3CCCCC3)cc2)cnn1-c1ccccc1	cell-free assay		competition with immobilised ligand	0.1 µM	remaining binding	99%
CC(C)(C)c1nc2c(s1)c1nc(N)ncc1c1ccc(NS(=O)(=O)c3c(F)cccc3F)c(F)c12	enzyme activity	inhibitor	radiometric	1 µM	remaining activity	91%
COc1cc2ncnc(Nc3ccc(Oc4ccccc4)c(C)c3C)c2cc1OC	enzyme activity	inhibitor		1 µM	inhibition	1%
Cc1ccc(C(=O)Nc2ccc(CN3CCN(C)CC3)c(C(F)(F)F)c2)cc1C#Cc1cnc2cccnn12	enzyme activity	inhibitor		23.5 nM	remaining activity	45%
O=C1Nc2ccc(Cl)cc2C1=Cc1cc(Cl)c(O)c(Cl)c1	cell-free assay			0.5 µM	remaining signal	96.7%
CNC(=O)c1cc(Oc2ccc(NC(=O)Nc3ccc(Cl)c(C(F)(F)F)c3)cc2)ccn1	enzyme activity	inhibitor		10 µM	inhibition	28%
Nc1nc(Nc2ccc(S(N)(=O)=O)cc2)nn1C(=O)c1c(F)cccc1F	cell-free assay			0.5 µM	remaining signal	79.7%
CC(C)(O)[C@H]1CC[C@H](Nc2ccc3ncc(-c4cccc(C(F)(F)F)c4)n3n2)CC1	enzyme activity	inhibitor		1 µM	remaining activity	94.4%
CN([C@@H]1CCc2c(CC(=O)O)c3cc(S(C)(=O)=O)ccc3n2C1)S(=O)(=O)c1ccc(F)cc1	cell-free assay		competition with immobilised ligand	1 µM	remaining binding	100%
CN1CC(Oc2cnc(C#N)cc2-c2ccn3nc(NC(=O)C4CC4)cc3c2)C1	enzyme activity	inhibitor		1 µM	inhibition	6%
O=c1nc(-c2ccccn2)sc2ccccc12	cell-free assay		competition with immobilised ligand	1 µM	remaining binding	100%
c1nc2c(Nc3ccc4c(c3)OCCO4)nc(Nc3ccc4c(c3)OCCO4)nc2[nH]1	enzyme activity	inhibitor		10 µM	activity vs control	2.3%
Cc1ccc(Nc2nccc(N(C)c3ccc4c(C)n(C)nc4c3)n2)cc1S(N)(=O)=O	enzyme activity	inhibitor		0.3 µM	inhibition	6%
Cc1[nH]c(/C=C2\C(=O)Nc3ccc(F)cc32)c(C)c1C(=O)N[C@H]1CCN(C(=O)N(C)C)C1	enzyme activity	inhibitor		1 µM	remaining activity	75%
CCc1ccccc1C(=O)Nc1n[nH]c2c(C)c(F)c(C3C(C#N)=C(C)N(C)C(C)=C3C#N)cc12	cell-free assay		competition with immobilised ligand	1 µM	remaining binding	92%
